ChEMBL document CHEMBL4371064, “Erythrofordins D and E, two new cassaine-type diterpenes from Erythrophleum suaveolens” (2019)

What was measured:
Type in all cases: functional
[1] = test system: LOX IMVI; experiment: Growth inhibition of human LOXIMVI cells incubated for 48 hrs by sulforhodamine B assay
Method in brief: (§1)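 Run in the NCI-60 human tumour cell line panel with dose-response testing. GI50 was determined for each cell line from its dose-response data.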

[2] = test system: SK-OV-3; experiment: Growth inhibition of human SKOV3 cells incubated for 48 hrs by sulforhodamine B assay; conditions: SK-OV-3, 48 h; method in brief: as §1
[3] = test system: EKVX; experiment: Growth inhibition of human EKVX cells incubated for 48 hrs by sulforhodamine B assay; method in brief: as §1
[4] = test system: HCC 2998; experiment: Growth inhibition of human HCC2998 cells incubated for 48 hrs by sulforhodamine B assay; conditions: HCC 2998, 48 h; method in brief: as §1
[5] = test system: KM12; experiment: Growth inhibition of human KM12 cells incubated for 48 hrs by sulforhodamine B assay; conditions: KM12, 48 h; method in brief: as §1
[6] = test system: HCT-116; experiment: Growth inhibition of human HCT116 cells incubated for 48 hrs by sulforhodamine B assay; conditions: HCT-116, 48 h; method in brief: as §1
[7] = test system: SK-MEL-28; experiment: Growth inhibition of human SK-MEL-28 cells incubated for 48 hrs by sulforhodamine B assay; conditions: SK-MEL-28, 48 h; method in brief: as §1
[8] = test system: A549; experiment: Growth inhibition of human A549/ATCC cells incubated for 48 hrs by sulforhodamine B assay; conditions: A549, 48 h; method in brief: as §1
[9] = test system: SK-MEL-5; experiment: Growth inhibition of human SK-MEL-5 cells incubated for 48 hrs by sulforhodamine B assay; conditions: SK-MEL-5, 48 h; method in brief: as §1
[10] = test system: U-251; experiment: Growth inhibition of human U251 cells incubated for 48 hrs by sulforhodamine B assay; conditions: U-251, 48 h
Method in brief: (§2)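 Tested in the NCI 60-human-tumour-cell-line screen using the five-dose format. GI₅₀ was derived from each cell line's dose-response. TGI and LC₅₀ were derived from the same dose-response data.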

[11] = test system: Malme-3M; experiment: Growth inhibition of human MALME-3M cells incubated for 48 hrs by sulforhodamine B assay; method in brief: as §1
[12] = test system: MDA-MB-231; experiment: Growth inhibition of human MDA-MB-231 cells incubated for 48 hrs by sulforhodamine B assay; conditions: MDA-MB-231, 48 h; method in brief: as §1
[13] = test system: HCT-15; experiment: Growth inhibition of human HCT15 cells incubated for 48 hrs by sulforhodamine B assay; conditions: HCT-15, 48 h; method in brief: as §1
[14] = test system: SF-539; experiment: Growth inhibition of human SF539 cells incubated for 48 hrs by sulforhodamine B assay; conditions: SF-539, 48 h; method in brief: as §1
[15] = test system: CAKI-1; experiment: Growth inhibition of human Caki1 cells incubated for 48 hrs by sulforhodamine B assay; conditions: CAKI-1, 48 h; method in brief: as §1
[16] = test system: TK-10; experiment: Growth inhibition of human TK10 cells incubated for 48 hrs by sulforhodamine B assay; conditions: TK-10, 48 h; method in brief: as §2
[17] = test system: A498; experiment: Growth inhibition of human A498 cells incubated for 48 hrs by sulforhodamine B assay; conditions: A498, 48 h
Method in brief: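 Run within the NCI-60 human tumour cell line panel as a dose-response screen. For each cell line the readouts are GI50, TGI and LC50. Per-line log values also feed a mean-graph analysis, in which the arithmetic mean of the log values across all lines is subtracted from each line's log value.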

[18] = test system: SK-MEL-2; experiment: Growth inhibition of human SK-MEL-2 cells incubated for 48 hrs by sulforhodamine B assay; conditions: SK-MEL-2, 48 h; method in brief: as §1
[19] = test system: RPMI-8226; experiment: Growth inhibition of human RPMI8226 cells incubated for 48 hrs by sulforhodamine B assay; conditions: RPMI-8226, 48 h; method in brief: as §1
[20] = test system: OVCAR-8; experiment: Growth inhibition of human OVCAR8 cells incubated for 48 hrs by sulforhodamine B assay; conditions: OVCAR-8, 48 h; method in brief: as §1
[21] = test system: SF-268; experiment: Growth inhibition of human SF268 cells incubated for 48 hrs by sulforhodamine B assay; conditions: SF-268, 48 h; method in brief: as §1
[22] = test system: OVCAR-4; experiment: Growth inhibition of human OVCAR4 cells incubated for 48 hrs by sulforhodamine B assay; conditions: OVCAR-4, 48 h; method in brief: as §1
[23] = test system: IGROV-1; experiment: Growth inhibition of human IGROV1 cells incubated for 48 hrs by sulforhodamine B assay; conditions: IGROV-1, 48 h; method in brief: as §1
[24] = test system: NCI-H226; experiment: Growth inhibition of human NCI-H226 cells incubated for 48 hrs by sulforhodamine B assay; conditions: NCI-H226, 48 h; method in brief: as §1
[25] = test system: UACC-257; experiment: Growth inhibition of human UACC257 cells incubated for 48 hrs by sulforhodamine B assay; conditions: UACC-257, 48 h; method in brief: as §2
[26] = test system: ACHN; experiment: Growth inhibition of human ACHN cells incubated for 48 hrs by sulforhodamine B assay; method in brief: as §1
[27] = test system: NCI-H23; experiment: Growth inhibition of human NCI-H23 cells incubated for 48 hrs by sulforhodamine B assay; conditions: NCI-H23, 48 h; method in brief: as §1
[28] = test system: Hs-578T; experiment: Growth inhibition of human Hs578T cells incubated for 48 hrs by sulforhodamine B assay; method in brief: as §1
[29] = test system: 786-0; experiment: Growth inhibition of human 786-0 cells incubated for 48 hrs by sulforhodamine B assay; conditions: 786-0, 48 h; method in brief: as §1

`COC(=O)/C=C1\CC[C@H]2[C@@H](CC(=O)[C@H]3C(C)(C)C(=O)CC[C@]23C)[C@H]1C` showed a GI50 [1] of 692 nM, an LC50 [1] of 5250 nM and a TGI ([1]; read-out: pTGI (converted)) of 1660 nM. The GI50 [2] was 1020 nM, the LC50 [2] was > 34700 nM and the TGI ([2]; read-out: pTGI (converted)) was 3160 nM. For the same molecule, the GI50 [3] was 407 nM, the LC50 [3] was 1910 nM and the TGI ([3]; read-out: pTGI (converted)) was 871 nM. The GI50 [4] was 1450 nM, the LC50 [4] was > 34700 nM and the TGI ([4]; read-out: pTGI (converted)) was 8130 nM. It also gave a GI50 [5] of 1230 nM, an LC50 (concentration killing 50% of cells) [5] of 24000 nM and a TGI ([5]; read-out: pTGI) of 5250 nM. It also gave a GI50 [6] of 646 nM, an LC50 [6] of 2880 nM and a TGI ([6]; read-out: pTGI (converted)) of 1380 nM. For the same molecule, the GI50 [7] was 1170 nM, the LC50 [7] was > 34700 nM and the TGI ([7]; read-out: pTGI (converted)) was 5010 nM. For the same molecule, the GI50 [8] was 427 nM, the LC50 [8] was 1820 nM and the TGI ([8]; read-out: pTGI (converted)) was 891 nM. It also gave a GI50 [9] of 708 nM, an LC50 [9] of 3160 nM and a TGI ([9]; read-out: pTGI (converted)) of 1480 nM. For the same molecule, the GI50 [10] was 646 nM, the LC50 [10] was 2630 nM and the TGI ([10]; read-out: pTGI (converted)) was 1320 nM. For the same molecule, the GI50 [11] was 724 nM, the LC50 [11] was 6920 nM and the TGI ([11]; read-out: pTGI (converted)) was 1660 nM. The GI50 [12] was 1480 nM, the LC50 [12] was > 34700 nM and the TGI ([12]; read-out: pTGI (converted)) was 7940 nM. The GI50 [13] was 692 nM, the LC50 [13] was 3310 nM and the TGI ([13]; read-out: pTGI (converted)) was 1510 nM. It also gave a GI50 [14] of 575 nM, an LC50 [14] of 2090 nM and a TGI ([14]; read-out: pTGI (converted)) of 1100 nM. It also gave a GI50 [15] of 661 nM, an LC50 [15] of 2950 nM and a TGI ([15]; read-out: pTGI (converted)) of 1380 nM. The GI50 [16] was 794 nM, the LC50 (lethal concentration killing 50% of cells) [16] was 14800 nM and the TGI ([16]; read-out: pTGI (converted)) was 2400 nM. For the same molecule, the LC50 [17] was > 34700 nM, the TGI ([17]; read-out: pTGI (converted)) was 1740 nM and the GI50 [18] was 1050 nM. The LC50 (concentration killing 50% of cells) [18] was > 34700 nM, the TGI ([18]; read-out: pTGI (converted)) was 4470 nM and the GI50 [19] was 1290 nM. For the same molecule, the LC50 [19] was > 34700 nM, the TGI ([19]; read-out: pTGI (converted)) was 22400 nM and the GI50 [20] was 851 nM. It also gave an LC50 [20] of 11000 nM, a TGI ([20]; read-out: pTGI (converted)) of 2290 nM and a GI50 [21] of 331 nM. The LC50 [21] was 1910 nM, the TGI ([21]; read-out: pTGI (converted)) was 813 nM and the GI50 [22] was 676 nM. For the same molecule, the LC50 [22] was 5750 nM, the TGI ([22]; read-out: pTGI (converted)) was 1620 nM and the GI50 [23] was 1290 nM. For the same molecule, the LC50 [23] was > 34700 nM, the TGI ([23]; read-out: pTGI (converted)) was 7590 nM and the GI50 [24] was 617 nM. It also gave an LC50 [24] of 2630 nM, a TGI ([24]; read-out: pTGI (converted)) of 1290 nM and a GI50 [25] of 891 nM. It also gave an LC50 [25] of 18600 nM, a TGI ([25]; read-out: pTGI (converted)) of 2450 nM and a GI50 [26] of 162 nM. For the same molecule, the LC50 [26] was 1860 nM, the TGI ([26]; read-out: pTGI (converted)) was 617 nM and the GI50 [27] was 661 nM. The LC50 [27] was > 34700 nM, the TGI ([27]; read-out: pTGI (converted)) was 1780 nM and the GI50 [28] was 417 nM. For the same molecule, the LC50 [28] was > 34700 nM, the TGI ([28]; read-out: pTGI (converted)) was 1660 nM and the GI50 [29] was 676 nM. The LC50 [29] was 3160 nM and the TGI ([29]; read-out: pTGI (converted)) was 1450 nM.
